Measured values: ChEMBL document CHEMBL4825692, “Benzofuranyl-2-imidazoles as imidazoline I2 receptor ligands for Alzheimer's disease” (Eur J Med Chem, 2021)
Calls of active or inactive are those of the source. No cut-off for these calls is given here.

Experiments:
[1] = Displacement of [3H]idazoxan from imidazoline I2 receptor high affinity site in rat brain cerebral cortex membrane measured after 30 mins by liquid scintillation counting spectrometry
Mus musculus [2] = assay: Antialzheimer activity in 5xFAD transgenic Alzheimer disease mouse model assessed as increase in GPX1 expression at 1 mg/kg/day by Western blot analysis
[3] = target: T1, Adrenergic receptor alpha-2 (Homo sapiens, UniProt P08913+P18825+P18089); assay: Displacement of [3H]-RX821002 from adrenergic alpha 2 receptor in post-mortem human brain frontal cortex membrane measured after 30 mins by liquid scintillation counting spectrometry; format: cell membranes
T1 sequence (P08913 whole entry): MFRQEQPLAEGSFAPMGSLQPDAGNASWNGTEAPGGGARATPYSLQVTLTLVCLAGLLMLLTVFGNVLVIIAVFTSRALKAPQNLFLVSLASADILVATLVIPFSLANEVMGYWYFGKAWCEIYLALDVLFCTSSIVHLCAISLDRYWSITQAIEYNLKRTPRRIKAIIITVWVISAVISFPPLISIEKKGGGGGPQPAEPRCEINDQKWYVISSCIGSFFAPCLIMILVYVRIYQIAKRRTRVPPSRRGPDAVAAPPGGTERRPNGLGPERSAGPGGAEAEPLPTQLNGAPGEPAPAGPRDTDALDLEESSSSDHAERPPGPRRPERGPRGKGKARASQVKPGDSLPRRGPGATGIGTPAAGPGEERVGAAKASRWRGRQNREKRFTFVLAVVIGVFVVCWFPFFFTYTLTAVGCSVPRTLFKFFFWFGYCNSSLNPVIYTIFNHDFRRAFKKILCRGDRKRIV
T1 sequence (P18825 whole entry): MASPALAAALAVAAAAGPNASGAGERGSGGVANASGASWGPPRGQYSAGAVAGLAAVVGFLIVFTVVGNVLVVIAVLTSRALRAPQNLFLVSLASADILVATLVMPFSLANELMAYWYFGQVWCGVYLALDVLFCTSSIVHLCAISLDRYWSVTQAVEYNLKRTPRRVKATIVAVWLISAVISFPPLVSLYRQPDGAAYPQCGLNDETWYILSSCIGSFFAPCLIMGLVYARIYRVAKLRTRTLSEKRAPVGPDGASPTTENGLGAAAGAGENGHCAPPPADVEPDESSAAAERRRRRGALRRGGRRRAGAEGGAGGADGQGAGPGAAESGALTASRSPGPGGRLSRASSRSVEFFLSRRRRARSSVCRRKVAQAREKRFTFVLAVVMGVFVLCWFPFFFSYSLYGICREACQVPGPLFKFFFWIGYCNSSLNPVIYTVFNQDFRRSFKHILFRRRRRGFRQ
T1 sequence (P18089 whole entry): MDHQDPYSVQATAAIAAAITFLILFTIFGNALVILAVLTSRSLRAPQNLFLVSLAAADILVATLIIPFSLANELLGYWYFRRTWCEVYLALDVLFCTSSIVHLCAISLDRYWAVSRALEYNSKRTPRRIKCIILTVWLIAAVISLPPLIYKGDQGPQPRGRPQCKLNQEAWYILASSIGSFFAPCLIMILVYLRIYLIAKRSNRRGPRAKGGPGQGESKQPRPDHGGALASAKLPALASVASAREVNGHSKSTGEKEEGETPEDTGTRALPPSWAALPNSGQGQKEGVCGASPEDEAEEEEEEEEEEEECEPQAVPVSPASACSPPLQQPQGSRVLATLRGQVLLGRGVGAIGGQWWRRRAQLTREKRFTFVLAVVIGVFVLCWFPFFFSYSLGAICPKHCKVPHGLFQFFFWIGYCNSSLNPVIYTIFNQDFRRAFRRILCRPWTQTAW

[4] = Terminal half life in CD-1 mouse at 10 mg/kg, po measured after 24 hrs by HPLC/UV-VS analysis; format: ADME, organism-based; conditions: in vivo, read-out: beta t1/2 (converted)
Method in brief: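 Male CD1 mice (40–50 g, n = 3–4 per group) received a single 10 mg/kg dose. Plasma was taken at 15, 30, 45 and 60 min and 2, 3, 4, 5, 8 and 24 h. Drug was measured by HPLC-UV at 290 nm against a calibration of 0,025-5 μg/mL. Non-compartmental analysis used the mean curve: t1/2β = ln2/β from least-squares terminal slope; Tmax read directly.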

[5] = Solubility of compound at pH 1.13; format: physicochemical; conditions: buffer
Method in brief: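 Solubility was measured at pH 1.13, 4.61 and 6.97, simulating gastric and intestinal fluids, and classed by European Pharmacopoeia terms.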

[6] = Displacement of [3H]2-BFI from imidazoline I2 receptor low affinity site in post-mortem human brain frontal cortex membrane two site model measured after 45 mins by liquid scintillation counting spectrometry
[7] = Hypothermic effect in CD-1 mouse assessed as reduction in body temperature at 50 mg/kg, ip measured up to 3 hrs by rectal thermometric method; format: ADME, organism-based; conditions: in vivo
Method in brief: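 Adult male and female CD-1 mice (n = 5 per group) given single i.p. doses (1, 5, 10, 20, 30, 50 mg/kg) or saline vehicle 2 ml/kg. Rectal temperature read with a digital probe before dosing and 1, 2 and 3 h after; change from basal value analysed by repeated measures ANOVA with Sidak's test.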

Cytochrome P450 2C9 = Cytochrome P450 2C9 (Homo sapiens, UniProt P11712); assay: Inhibition of CYP2C9 (unknown origin) at 10 uM; format: ADME
Sequence of Cytochrome P450 2C9 (P11712 whole entry): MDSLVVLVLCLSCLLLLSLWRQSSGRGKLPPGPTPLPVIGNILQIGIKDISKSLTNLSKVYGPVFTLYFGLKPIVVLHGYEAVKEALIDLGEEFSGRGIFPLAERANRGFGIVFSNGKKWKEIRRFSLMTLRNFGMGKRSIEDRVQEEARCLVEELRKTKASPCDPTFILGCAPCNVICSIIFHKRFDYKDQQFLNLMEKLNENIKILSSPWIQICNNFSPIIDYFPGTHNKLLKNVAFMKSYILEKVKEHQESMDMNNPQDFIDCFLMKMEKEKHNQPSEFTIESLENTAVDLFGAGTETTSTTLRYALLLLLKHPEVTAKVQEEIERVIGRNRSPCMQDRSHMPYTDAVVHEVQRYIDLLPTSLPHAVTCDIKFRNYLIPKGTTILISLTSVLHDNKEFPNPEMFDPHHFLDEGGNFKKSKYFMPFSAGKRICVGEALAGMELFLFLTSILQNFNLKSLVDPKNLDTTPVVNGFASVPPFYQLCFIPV
Method in brief: (§1)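 Recombinant human CYP1A2, CYP2C9, CYP2C19, CYP2D6 and CYP3A4 (7-BFC or DBF as probe) were tested with probe substances and fluorescent detection, with test compound at 10 μM.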

[8] = Stability in human plasma assessed as compound remaining after1 hrs; format: ADME, cell-free; conditions: read-out: Stabilty
Method in brief: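 Pooled human plasma from healthy donors, sampled at 0, 1, 2 and 6 h, reported as percentage of parent remaining.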

CAPAN-1 = assay: Cytotoxicity against human CAPAN-1 cells at 100 uM by real time IncuCyte proliferation assay; format: cell-based; conditions: capan-1, 100 µM
Method in brief: (§2)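 Adherent lines (LN-229, Capan-1, HCT-116, NCI-H460) seeded at 500–1500 cells/well and treated after overnight attachment. Suspension lines (HL-60, K-562, Z-138, DND-41) seeded at 2500–5500 cells/well directly with compound. Highest concentration 100 μM; proliferation tracked by real-time IncuCyte imaging over 72 h at 37 °C.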

[9] = Solubility of the compound in 99 % PBS buffer solution; format: physicochemical
K562 = assay: Cytotoxicity against human K562 cells at 100 uM by real time IncuCyte proliferation assay; format: cell-based; conditions: k562, 100 µM
Method in brief: as §2

Mus musculus [10] = assay: Antialzheimer activity in 5xFAD transgenic Alzheimer disease mouse model assessed as decrease in aldehyde dehydrogenase 2 expression at 1 mg/kg/day by Western blot analysis
Cytochrome P450 3A4 = Cytochrome P450 3A4 (Homo sapiens, UniProt P08684); assay: Inhibition of CYP3A4 (unknown origin) using as 7-BFC as substrate at 10 uM; format: ADME
Sequence of Cytochrome P450 3A4 (P08684 whole entry): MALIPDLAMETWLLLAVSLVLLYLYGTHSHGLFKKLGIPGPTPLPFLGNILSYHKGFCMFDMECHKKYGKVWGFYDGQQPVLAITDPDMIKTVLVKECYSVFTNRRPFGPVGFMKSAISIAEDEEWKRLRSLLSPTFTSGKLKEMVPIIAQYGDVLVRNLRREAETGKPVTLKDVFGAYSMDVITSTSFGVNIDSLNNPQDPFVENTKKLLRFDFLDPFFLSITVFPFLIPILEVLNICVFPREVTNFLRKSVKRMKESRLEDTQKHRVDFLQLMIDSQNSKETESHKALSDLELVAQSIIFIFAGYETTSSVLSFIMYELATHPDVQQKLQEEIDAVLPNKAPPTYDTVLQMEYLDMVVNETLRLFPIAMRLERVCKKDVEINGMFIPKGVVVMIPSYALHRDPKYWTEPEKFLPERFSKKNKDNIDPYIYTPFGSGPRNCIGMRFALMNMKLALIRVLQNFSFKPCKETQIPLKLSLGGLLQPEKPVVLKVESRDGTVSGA
Method in brief: as §1

[11] = Plasma protein binding in mouse assessed as unbound fraction; format: ADME, cell-free

## Cl.c1ccc2oc(-c3ncc[nH]3)cc2c1
[1]
  pKi: 6.45
Mus musculus [2]
  Activity: Active
[3]
  pKi: 3.18
[4]
  half-life: 6.7 h
[5]
  solubility: Soluble
[6]
  pKi: 6.02
[7]
  Activity: Toxic
Cytochrome P450 2C9
  inhibition (INH): Not Active
[8]
  remaining at 1 h: 83%
CAPAN-1
  Activity: Non-Toxic
[9]
  solubility: 52.5 µM
K562
  Activity: Non-Toxic
Mus musculus [10]
  Activity: Active
Cytochrome P450 3A4
  inhibition (INH): Not Active
[11]
  fraction unbound: 0.16
